These results are taken from ChEMBL document CHEMBL1124779, “Synthesis and antitumor activity of 1-[[(dialkylamino)alkyl]amino]-4-methyl-5H-pyrido[4,3-b]benzo[e]- and -benzo[g])indoles. A new class of antineoplastic agents” (1990).

Values after ≈ are worked out from the molar mass of the structure shown.

The test system of assay [1] is L1210. Briefly: Tested for cytotoxicity in the multiple tumor disk diffusion soft agar assay at the dose of 15 ug/disk against leukemia L1210; range is 450-600. Format: functional, Mus musculus. In outline: (§1)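 Soft agar disk diffusion: bottom layer 0.8% noble agar, top layer 0.47% noble agar, both in 1:1 CMRL-Fischer medium with 11% horse serum. Top layer seeded with 5×10^3 L1210 cells or 10^6 solid tumor cells (C38, PO3). Drug applied on a dried 6-mm filter-paper disk. Incubation 7-11 days. Inhibition zone measured by inverted microscope, in units (1 unit = 30 μm).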
On the technique in general: Agar diffusion results depend on both activity and mobility in agar.

Assay [2] can be described thus: Cytotoxicity in the multiple tumor disk diffusion soft agar assay at the dose of 15 ug/disk against solid tumor C38. Format: functional, Mus musculus. In outline: as §1
Assay [3] deals with P388. Briefly: In vivo T/C (survival time treated/survival time control x 100) was determined against P388 leukemia cells at 40 mg/Kg. The assay is classed as functional, Mus musculus. In short, it runs like this:
(§2)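 B6D2 F1 mice, at least five per group, were inoculated ip on day 0 with 10^6 viable P388 cells (25 mL/kg). Compounds were dissolved in distilled water and given ip (25 mL/kg) daily on days 1–4. Mortality was checked daily, with necropsy of dead animals. T/C×100 was median survival, treated versus control. Survivors beyond 50 days counted as cured and were excluded from the median.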

For assay [4], the system named is P388. Briefly: In vitro cytotoxicity was determined against P388 leukemia cells. The settings on record: Mus musculus, read-out: ID50 (the source's name). The assay is classed as functional. In outline:
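P388 cells in exponential growth, RPMI 1640 with 2 mM glutamine, 10 μM 2-mercaptoethanol and 10% FCS, 5% CO2, 37 °C. Cells at 10^5 cells/mL. Drugs in distilled water added on day 0. Cells counted by Coulter counter after 96 h. ID50 (μg/mL, 50% inhibition of proliferation) estimated by regression of concentration/response data.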

For assay [5], the system named is L1210. Briefly: Cytotoxicity in the multiple tumor disk diffusion soft agar assay at the dose of 15 ug/disk against leukemia L1210. Format: functional, Mus musculus. In outline: as §1
The nature of assay [6]: Tested for cytotoxicity in the multiple tumor disk diffusion soft agar assay at the dose of 15 ug/disk against solid tumor C38; range is 450-525. Format: functional, Mus musculus. In short, it runs like this:
as §1

Assay [7] concerns L1210. Briefly: Tested for cytotoxicity in the multiple tumor disk diffusion soft agar assay at the dose of 15 ug/disk against leukemia L1210; range is 475-600. The assay is classed as functional, Mus musculus. In short, it runs like this: as §1
The nature of assay [8]: Cytotoxicity in the multiple tumor disk diffusion soft agar assay at the dose of 15 ug/disk against solid tumor PO3. The assay is classed as functional, Mus musculus. In short, it runs like this:
as §1

Assay [9] is described as follows: Tested for cytotoxicity in the multiple tumor disk diffusion soft agar assay at the dose of 15 ug/disk against solid tumor C38; range is 650-675. Format: functional, Mus musculus. In short, it runs like this: as §1
Assay [10] relates to L1210. Briefly: In vivo T/C (survival time treated/survival time control x 100) was determined against L1210 leukemia cells at 20 mg/Kg. The assay is classed as functional, Mus musculus. In outline:
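B6D2 F1 mice, at least five per group, were inoculated ip on day 0 with 10^5 viable L1210 cells (25 mL/kg). Compounds were dissolved in distilled water and given ip (25 mL/kg) on days 1–4. Deaths were checked daily, with necropsy to separate tumor from toxic death. T/C×100 was median survival of treated over controls. Mice surviving over 50 days counted as cured and were excluded from the median.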

The test system of assay [11] is P388. Briefly: In vivo T/C (survival time treated/survival time control x 100) was determined against P388 leukemia cells at 20 mg/Kg. Format: functional, Mus musculus. In outline: as §2
Assay [12] has as its system L1210. Briefly: Tested for cytotoxicity in the multiple tumor disk diffusion soft agar assay at the dose of 15 ug/disk against leukemia L1210; range is 550-680. Format: functional, Mus musculus. In outline: as §1
The test system of assay [13] is P388. Briefly: In vivo T/C (survival time treated/survival time control x 100) was determined against P388 leukemia cells at 10 mg/Kg. Format: functional, Mus musculus. In outline: as §2
Assay [14] deals with L1210. Briefly: Tested for cytotoxicity in the multiple tumor disk diffusion soft agar assay at the dose of 15 ug/disk against leukemia L1210; range is 300-375. Format: functional, Mus musculus. In outline:
as §1

In the case of `CCN(CC)CCCNc1ncc(C)c2c1c1c3ccccc3ccc1n2C`, the Cytotoxicity with L1210 [1] is 450 U; in assay [2], 520 U. The “T/C x100” value with P388 [3] is 124. Besides, the IC50 in the assay on P388 [4] worked out at 0.1 µg/mL (≈ 0.267 µM).

On to `Cc1cnc(NCCCN(C)C)c2c3c4ccccc4ccc3n(C)c12`, for which the Cytotoxicity came out at 425 U in the assay with L1210 [5], 450 U in [6], 475 U with L1210 [7] and 550 U in assay [8]. The “T/C x100” value in the assay on P388 [3] was 164. The IC50 with P388 [4] was 0.05 µg/mL (≈ 0.144 µM).

For `CCN(CC)CCCNc1ncc(C)c2c1c1c3ccc(O)cc3ccc1n2C`, the Cytotoxicity is on record as 450 U with L1210 [5] and 650 U in assay [9]. Besides, the “T/C x100” value in the assay on L1210 [10] is 129; in the assay with P388 [11], 232. The IC50 in the assay on P388 [4] worked out at 0.025 µg/mL (≈ 0.064 µM).

With `COc1ccc2c(ccc3c2c2c(NCCCN(C)C)ncc(C)c2n3C)c1`, the Cytotoxicity was found to be 550 U with L1210 [12], 425 U with L1210 [5], 325 U in assay [2] and 200 U in assay [8]. In addition, the “T/C x100” value with P388 [3] was 150. Moreover, the IC50 in the assay on P388 [4] amounted to 0.5 µg/mL (≈ 1.33 µM).

For the molecule `CCN(CC)CCCNc1[nH]cc(C)c2nc3c(ccc4ccccc43)c1-2`, the “T/C x100” value in the assay with P388 [13] amounted to 102. The Cytotoxicity came out at 500 U with L1210 [5], 460 U in [2], 300 U with L1210 [14] and 200 U in assay [8]. Moreover, the IC50 in the assay with P388 [4] turned out to be 0.75 µg/mL (≈ 2.08 µM).
